A selection: hits, their analogues and other compounds. The true share with any hit is near 1.8%.
LEDGF integ inh: blocks HIV-1 LEDGF/p75-dependent DNA integration; 370,000 compounds, 0.64% hits; TR-FRET IN-LEDGF/p75 DNA integration, Eu/Cy5; inhibition, % at 3.7 µM; AID 743269;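 active = inhibition above the screen-wide mean plus 3 SD, cut at about 13% in these data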;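 also: signal is the Cy5 over europium emission ratio at 671 and 618 nm; 0% = plate median of compound wells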
core dimer inh: blocks dimerization of HCV core protein; TR-FRET GST/Flag-core106 dimerization, 1536-well; inhibition, % at 5 µM; 300,000 compounds, 0.33% hits; AID 1899;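 active = inhibition above the mean of all tested compounds plus 3 SD, set per screening campaign, cut at about 45% in these data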
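Material: GST/Flag-tagged HCV core106 proteins. Incubation: 4 h, 22.5 °C incubation. Read-out basis: inhibition (%) from 671 over 617 nm ratio. Measured by: TR-FRET, excitation 340 nm, emission 617 and 671 nm.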
MBD2 inh: inhibitors of human MBD2 binding to methylated oligonucleotide. TR-FRET. inhibition, % at 4.4 µM. 370,000 compounds, 0.31% hits; in the data active = inhibition above about 13%
TDP2 inh: TDP2 (human) inhibition, absorbance primary screen; O95551; recombinant TDP2, T5PNP hydrolysis, p-nitrophenol absorbance 415 nm; inhibition, % at 12.8 µM; 370,000 compounds, 0.34% hits;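 active = inhibition above the mean of all tested compounds plus 3 SD, set per campaign, cut at about 25% in these data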;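 also: 0% = DMSO with enzyme and 100% = buffer with substrate but no TDP2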
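System – recombinant human TDP2 · Amount – 120 nM TDP2 per well · Buffer or medium – Mg2+-containing Tris-HCl buffer, pH 7.5 · Reagent – T5PNP substrate, 5 mM · Dosing – 12.8 µM single point, 1% DMSO · Incubation – 2 h at 37 °C · Measured by – epi absorbance · Read-out basis – percent inhibition · Benchmarks – high control without enzyme, low control DMSO plus TDP2 · Repeats – singlicate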
UHRF1 MBD2 ctr: blocks human UHRF1 binding to methylated DNA; 370,000 compounds, 0.75% hits; UHRF1 binding to methylated oligo, TR-FRET; inhibition, % at 4.4 µM; AID 687016; in the data active = inhibition above about 21%;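 also: UHRF1 SRA domain binding a hemimethylated CpG hairpin DNA probe; 0% = median of test compound wells and 100% = reference inhibitor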
Target sequence (Q96T88 whole entry, looked up, the tested form may be a part): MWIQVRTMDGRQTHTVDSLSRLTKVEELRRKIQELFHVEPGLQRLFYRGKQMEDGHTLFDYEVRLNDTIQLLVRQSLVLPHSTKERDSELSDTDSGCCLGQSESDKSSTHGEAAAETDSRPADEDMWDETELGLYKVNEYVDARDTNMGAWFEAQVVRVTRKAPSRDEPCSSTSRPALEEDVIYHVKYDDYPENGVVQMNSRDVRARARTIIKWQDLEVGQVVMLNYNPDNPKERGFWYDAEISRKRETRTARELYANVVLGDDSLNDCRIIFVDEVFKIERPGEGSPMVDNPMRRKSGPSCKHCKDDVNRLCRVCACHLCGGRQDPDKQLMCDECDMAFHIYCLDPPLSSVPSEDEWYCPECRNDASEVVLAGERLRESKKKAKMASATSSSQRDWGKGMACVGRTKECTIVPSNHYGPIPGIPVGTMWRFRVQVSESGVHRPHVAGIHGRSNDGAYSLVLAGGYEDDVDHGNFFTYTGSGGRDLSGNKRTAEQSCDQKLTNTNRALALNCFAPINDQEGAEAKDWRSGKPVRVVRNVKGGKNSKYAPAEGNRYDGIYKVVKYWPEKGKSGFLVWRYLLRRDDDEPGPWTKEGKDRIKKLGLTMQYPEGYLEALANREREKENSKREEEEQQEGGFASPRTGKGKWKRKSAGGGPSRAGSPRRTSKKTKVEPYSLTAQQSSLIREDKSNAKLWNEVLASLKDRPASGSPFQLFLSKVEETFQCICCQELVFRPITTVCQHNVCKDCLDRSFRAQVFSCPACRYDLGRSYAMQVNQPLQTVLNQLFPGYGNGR
Starred values were filed as active, the others as inactive; / = not tested or not shown.

SMILES	LEDGF integ inh	core dimer inh	MBD2 inh	TDP2 inh	UHRF1 MBD2 ctr
CCOC(=O)c1ccc(NC(=O)c2cc3ccccc3o2)cc1	1	12	3	2	26*
C[C@@H](CO)N(Cc1cn(Cc2ccccc2)nn1)S(=O)(=O)c1ccc(F)cc1Br	0	/	-1	-3	2
COc1ccc(C(=O)C2(C(=O)NCCO)CC(c3ccccn3)=NO2)cc1 (configuration not stated)	5	/	0	-6	0
COC(=O)CSc1nc(SC)nc2c1sc1nc(-c3ccco3)c3c(c12)CC(C)(C)OC3	3	/	2	-7	24*
CCNC(=O)N(C)[C@H]1C[C@H]2c3[nH]c4cccc(-c5ccc6c(c5)OCO6)c4c3CCN2C[C@H]1[C@H](C)O	-3	/	-6	-7	0
O=S(=O)(Nc1ccc(-c2ccc3nncn3n2)cc1)c1cccc(F)c1	-1	-4	9	12	24*
CC(=O)Nc1ccccc1OCC(=O)NC(C)c1ccccc1 (configuration not stated)	-1	-3	2	5	22*
Cc1ccc(CN2CCCCC(NC(=O)Cc3cccs3)C2=O)cc1 (configuration not stated)	1	/	-3	7	-1
Cc1cccc(OCCCn2c(=O)oc3ccc(C)cc32)c1	12	4	11	0	25*
C=CC[C@@H](CC(=O)N[C@H](CO)Cc1ccccc1)C(=O)N[C@H](COC(=O)[C@@H](CC=C)CC(=O)OC(C)(C)C)Cc1c[nH]c2ccccc12	0	/	1	-11	26*
O=[N+]([O-])c1ccc(O)c(C=Nc2cccc3ccccc23)c1	-2	-1	-7	-9	-5
CC1CCN(c2c3c(nc4ncnn24)CCCC3)CC1	3	/	2	7	-2
CCCc1nc2c(C)cc(Br)cn2c1Cc1ccc(C)cc1	-4	/	7	5	22*
CCOC(=O)SC1=N/C(=C\c2ccc(N(C)C)cc2)C(=O)S1	-5	-16	-3	5	-2
CC1=C(C(=O)N(C)C)CC(CC(=O)NCCN2CCOCC2)C(=O)N1CCCN1CCCC1=O (configuration not stated)	1	/	7	3	22*
CCc1nnc(NC(=O)CN2CCN(CC)CC2)s1	-2	-10	-2	2	-1
CC(C)CCn1nnnc1C(c1ccccc1)N1CCN(C)CC1 (configuration not stated)	2	1	0	3	-1
CCOc1ccccc1NC(=O)c1cc2c(C)nn(-c3ccccc3)c2s1	0	/	0	-1	-1
CCc1nnc(NS(=O)(=O)c2ccc(N=Cc3c(C)[nH]n(-c4ccc(Cl)cc4)c3=O)cc2)s1	3	1	-4	13	-5
O=C(O)c1cc(Cl)c2c(c1)[C@@H]1C=CC[C@@H]1[C@H](c1ccc(S(=O)(=O)N3CCOCC3)cc1)N2	/	4	/	/	/
COc1ccc(CNC(=O)c2cc(S(=O)(=O)N3CCCCC3)ccc2N2CCOCC2)cc1OC	-3	/	1	-2	30*
Cc1nnc(C)n1/N=C/c1ccc(-c2ccccc2Cl)o1	-5	2	5	14	3
Cc1sc(NC(=O)C2=COCCO2)nc1-c1ccc(F)cc1	-7	0	4	-2	5
COc1cc(-n2c(C)nc3cc(C(=O)N4CCCN(C(C)=O)CC4)ccc32)cc(OC)c1OC	-4	/	3	4	1
CCCCNC(=O)C1c2ccccc2OCC(=O)N1Cc1ccco1 (configuration not stated)	-5	/	1	4	0
SMILES	LEDGF integ inh	core dimer inh	MBD2 inh	TDP2 inh	UHRF1 MBD2 ctr
CN(Cc1ccccc1)c1nc(-c2cccc([N+](=O)[O-])c2)nc2ccccc12	-2	0	3	-16	23*
Cc1cc(C)cc(NC(=O)Cn2c(-c3ccccc3Cl)nc3ccccc32)c1	-1	0	4	16	22*
COc1ccc(CCNS(=O)(=O)c2cc3c4c(c2)CC(=O)N4CCC3)cc1	1	14	3	3	26*
COc1ccccc1N=Nc1ccc(O)c2ncccc12	4	-30	-9	12	-15
S=c1[nH]nc(-c2cc(-c3ccccc3)n[nH]2)n1N=Cc1c[nH]c2ccccc12	-3	/	-1	5	1
Cc1cccc2cc3c(nc12)SC(=NCC1CCCO1)N(Cc1ccco1)C3 (configuration not stated)	/	79*	/	/	/
CC(C)c1cccc(C(C)C)c1NC(=O)CNCc1ccccc1F	1	-6	3	5	-2
Cc1cc(-c2csc(NC(=O)c3cc4ccccc4o3)n2)c(C)n1C	14*	74*	0	-10	4
O=C(OCC(=O)N1CCN(C(=O)c2ccco2)CC1)c1cccc(S(=O)(=O)N2CCc3ccccc32)c1	0	6	-2	-3	21*
O=C1C=C(c2ccccc2Oc2ccccc2)C[C@@H](c2ccc(F)cc2)C1	4	/	11	-3	22*
CCCCCCCC(=O)Nc1cc(C(=O)NCCC)ccc1N1CCC2(CC1)CC(c1ccccc1)=NO2	6	25	12	1	21*
O=C(NCc1ccccn1)C1Nc2ccc(OC(F)(F)F)cc2C2C=CCC12 (configuration not stated)	1	-6	2	11	-7
CC(SC(=S)N1CCCC1)C(=O)O (configuration not stated)	0	8	3	2	24*
Cc1ccccc1C(=O)N1CCC(Oc2cccnc2)CC1	-4	/	-2	4	0
Cc1ccsc1S(=O)(=O)n1c(CN2CCOCC2)nc2ccccc21	-4	/	1	3	-3
Cc1ccc(-n2c(SCC(=O)NN=Cc3ccc(-c4ccccc4)cc3)nnc2-c2ccccc2)cc1	-2	/	0	-2	-1
CC(C)C[C@@H]1COc2cc(Br)ccc2S(=O)(=O)N1Cc1cn(Cc2ccco2)nn1	-1	/	2	7	-3
O=C(Nc1ccccc1)/C(=C/c1ccc2c(c1)OCO2)NC(=O)c1ccco1	-1	-2	8	-1	21*
COC(=O)CSc1nnc(-c2ccc(NS(=O)(=O)c3ccc(C)c(C)c3)cc2)o1	-1	/	1	5	0
CN(Cc1ccc(Cl)c(Cl)c1)C(=O)C1CSC2(C)CCC(=O)N12 (configuration not stated)	2	/	0	-5	28*
CCCC(=Nc1ccccc1)C1=C(O)C(C(=O)OC)C(C)(C)CC1=O (configuration not stated)	0	-3	-2	-9	-1
CC(C)(C)c1nnc2sc(SC/C(O)=C(\C#N)c3nc4ccccc4[nH]3)nn2c1=O	2	60*	-7	7	-11
FC(F)(F)c1ccccc1Cc1c(C2CCCCC2)nc2c3ccccc3ccn12	3	/	3	-14	22*
O=S(=O)(Nc1cc(Sc2ncn[nH]2)c(O)c2ccccc12)c1ccccc1	34*	/	-4	71*	11
COC(=O)C1=C(C)N(Cc2cccc(C(F)(F)F)c2)C(=NCc2ccc(OC)cc2)NC1c1cccc(F)c1 (configuration not stated)	1	/	-1	-14	1

High-throughput results (PubChem)
